Hits are enriched below; roughly 5.8% of the tested compounds scored in any of these assays.
IDH1 R132H inh: blocks human IDH1 R132H reductase activity; AID 624101; diaphorase/resazurin fluorescence, 60 min; O75874; hit rate 0.18% among 70,000; inhibition, % at 10 µM; in the data active = inhibition above about 34%; inconclusive = no clear call, values can overlap the other calls; inactive = below about 11%;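 also: 0% = DMSO and 100% = no enzyme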
GASC1 inh: KDM4C (human) demethylase inhibition. hit rate 0.15% among 96,000. AID 720574. GST-KDM4C 2-372, H3K9me3 peptide, LANCE TR-FRET. inhibition, % at 12.5 µM;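 active = mean replicate inhibition above about 25%, with at least 55% of replicates also reaching it, limit read from the data, passing the limit was not always enough; inconclusive = only one of those two conditions met; inactive = neither condition met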
Target sequence (Q9H3R0 2-372 limits assumed): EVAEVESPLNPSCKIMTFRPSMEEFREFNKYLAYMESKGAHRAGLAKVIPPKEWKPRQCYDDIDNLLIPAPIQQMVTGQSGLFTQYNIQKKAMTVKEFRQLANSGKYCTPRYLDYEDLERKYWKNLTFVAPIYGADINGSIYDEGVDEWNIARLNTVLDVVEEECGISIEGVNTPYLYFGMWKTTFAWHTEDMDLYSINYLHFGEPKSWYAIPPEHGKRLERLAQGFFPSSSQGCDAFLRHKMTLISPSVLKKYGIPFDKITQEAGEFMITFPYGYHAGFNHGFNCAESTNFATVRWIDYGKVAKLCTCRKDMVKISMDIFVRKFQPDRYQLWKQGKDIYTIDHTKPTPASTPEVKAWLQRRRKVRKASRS
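material = GST-tagged GASC-1 (JMJD2C) catalytic fragment, aa 2-372 | amount = enzyme final amount 10 nM | medium = HEPES buffer, pH 7.5, plus ascorbate | also added = H3K9me3 peptide substrate, Fe(II), 2-oxoglutarate | dosing = single dose | times = 30 min demethylation and 1 h detection at room temperature | detection = LANCE TR-FRET | read-out basis = Fall in 671/618 emission ratio as inhibition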
T cruzi growth-1: blocks T. cruzi growth in NIH3T3 culture. hit rate 5.9% among 77,000. T. cruzi beta-gal in NIH3T3, GalScreen luminescence, 90 h. inhibition, % at 8.34 µM. AID 624255;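 active = mean inhibition above about 93%, with at least 55% of replicates each passing it, limit read from the data, passing the limit was not always enough; inconclusive = only one of those two conditions holds; inactive = neither condition holds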
Pf Dd2 growth: P. falciparum Dd2 growth inhibition | SYBR Green, 72 h; hits give low values | activity change, % at 10 µM | hit rate 2.3% among 94,000; in the data active = activity change below about -80%; inconclusive = no clear call, values can overlap the other calls
T cruzi growth-2: inhibitors of T. cruzi proliferation; shares compounds with T cruzi growth-1; T. cruzi beta-gal in NIH3T3, GalScreen luminescence, 90 h; inhibition, % at 8.35 µM; hit rate 72% among 5,600;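 active = mean replicate inhibition above about 95% and at least 55% of replicates individually reaching it, limit read from the data; inconclusive = only one of the two criteria is met; inactive = neither criterion is met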
T cruzi growth-3: blocks T. cruzi growth in NIH3T3 host cells. hit rate 21% among 5,600. T. cruzi beta-gal in NIH3T3, GalScreen luminescence, 90 h. AID 651740. inhibition, % at 2.09 µM. shares compounds with T cruzi growth-1;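 active = mean inhibition above about 95%, with at least 55% of replicates also reaching it, limit read from the data; inconclusive = meets just one of the two conditions; inactive = meets neither condition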;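 also: plate controls were neutral control median for no effect and positive control median for full effect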
3T3 cytotox: kills mouse NIH/3T3 fibroblasts. shares compounds with T cruzi growth-1. NIH/3T3 viability, CellTiter-Glo ATP luminescence, 90 h. cytotoxicity (signal decrease), % at 8.35 µM. hit rate 14% among 5,600. AID 651742;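 active = mean signal decrease across replicates above about 35% based on untreated-well scatter, with enough replicates individually passing, limit read from the data; inconclusive = no rule stated though some were filed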;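 also: 0% = median of neutral control wells and 100% = median of positive control wells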
NIH3T3 tox 2: kills mouse NIH/3T3 fibroblasts. AID 651744. shares compounds with T cruzi growth-1. inhibition, % at 24.9 µM. hit rate 56% among 5,600. NIH/3T3 viability, CellTiter-Glo ATP luminescence, 90 h;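 active = mean loss of cell viability signal at or above a set limit, and enough replicates individually reaching it; inconclusive = meets only the mean limit or only the replicate share; inactive = meets neither condition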;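 also: 0% = median of neutral control wells and 100% = median of positive control wells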
Numbers without * were called inactive; ? = inconclusive; nt = not tested or not shown.

SMILES	IDH1 R132H inh	GASC1 inh	T cruzi growth-1	Pf Dd2 growth	T cruzi growth-2	T cruzi growth-3	3T3 cytotox	NIH3T3 tox 2
C[C@H]1CCCCO[C@H](CN(C)Cc2ccccc2)[C@@H](C)CN([C@@H](C)CO)C(=O)c2cc(NS(=O)(=O)c3ccc(Cl)cc3)ccc2O1	nt	-1	109*	2	101*	54	5	104*
COc1ccc(-n2c(SCC(=O)N3CCOCC3)nnc2-c2ccc(Cl)cc2)cc1	0	nt	nt	nt	nt	nt	nt	nt
C[C@@H]1CN([C@H](C)CO)S(=O)(=O)c2ccc(-c3ccc(C#N)cc3)cc2O[C@@H]1CN(C)C(=O)Nc1cc(F)ccc1F	0	1	115*	-45	92	-7	-3	77*
C[C@@H]1CN([C@H](C)CO)C(=O)c2cc(C#Cc3ccccc3F)cnc2O[C@H]1CN(C)S(=O)(=O)c1ccccc1F	-6	-1	114*	-43	110*	90	39*	?
Cc1noc(C)c1C(=O)N(C)C[C@H]1OCc2ccccc2-c2ccccc2C(=O)N([C@H](C)CO)C[C@H]1C	nt	0	?	-10	75	4	-7	10
CC(=O)O[C@]1(C(C)=O)CC[C@H]2[C@@H]3C=C(Cl)C4=CC(=O)C5CC5[C@]4(C)[C@H]3CC[C@@]21C (stereo not given in full)	0	nt	nt	nt	nt	nt	nt	nt
COc1ccccc1-c1ccc2c(c1)O[C@H](CN(C)S(=O)(=O)c1ccc(F)cc1)[C@@H](C)CN([C@@H](C)CO)S2(=O)=O	0	0	103*	-68	101*	59	24	48*
CS(=O)(=O)N(CC(=O)Nc1cccc(C(F)(F)F)c1)Cc1ccccc1	1	nt	nt	nt	nt	nt	nt	nt
C[C@H]1CN([C@@H](C)CO)C(=O)c2ccccc2-c2ccccc2CO[C@H]1CN(C)Cc1ccc(O)cc1	0	0	14	5	nt	nt	nt	nt
CC(=O)Nc1ccccc1NC(=O)COc1ccc(Br)cc1Cl	0	nt	nt	nt	nt	nt	nt	nt
COc1ccc(NC(=O)Nc2ccc3c(c2)C(=O)N([C@@H](C)CO)C[C@@H](C)[C@H](CN(C)CC2CCCCC2)OCCCC[C@@H](C)O3)cc1	nt	0	?	-73	98*	59	15	104*
CC(=O)N(C)C[C@H]1Oc2cc(C#CC3CCCCC3)ccc2S(=O)(=O)N([C@@H](C)CO)C[C@@H]1C	nt	-1	?	-57	108*	86	-3	56*
CN(C)CCC(C)(O)Cc1ccccc1 (stereo not given)	0	nt	nt	nt	nt	nt	nt	nt
C[C@@H]1OC(OC[C@H]2O[C@@H](Oc3cc(O)c4c(=O)cc(-c5ccc(O)c(O)c5)oc4c3)[C@H](O)[C@@H](O)[C@@H]2O)[C@H](O)[C@H](O)[C@H]1O (stereo not given in full)	-1	nt	nt	nt	nt	nt	nt	nt
C[C@H](CO)N1C[C@H](C)[C@H](CN(C)S(=O)(=O)c2ccccc2)Oc2ncc(C#Cc3ccc(F)cc3)cc2C1=O	-1	-3	?	-57	107*	54	21	16
O=C(CSc1nnnn1-c1ccccc1)Nc1ccc(Br)c(Cl)c1	0	nt	nt	nt	nt	nt	nt	nt
CO[C@H]1CN(C)C(=O)c2ccc(NS(=O)(=O)c3cccc(F)c3)cc2OC[C@@H](C)N(Cc2cc(F)ccc2F)C[C@H]1C	0	1	nt	-9	nt	nt	nt	nt
CS(=O)(=O)N1[C@H](CO)[C@@H](c2ccc(C#CC3CCCC3)cc2)[C@@H]1C#N	nt	-4	89	-3	nt	nt	nt	nt
C[C@@H]1CCCCO[C@@H](CN(C)S(=O)(=O)c2ccccc2)[C@H](C)CN([C@H](C)CO)C(=O)c2cc(NS(=O)(=O)c3ccc(Cl)cc3)ccc2O1	nt	-4	110*	-60	101*	?	-9	11
Cc1ccc(S(=O)(=O)N(C)C[C@H]2OCCCC[C@@H](C)Oc3ccc(NC(=O)Cc4ccccc4)cc3C(=O)N([C@@H](C)CO)C[C@@H]2C)cc1	1	-1	112*	-77	106*	88	26	49*
Cc1ccc(S(=O)(=O)N(C)C[C@H]2OCCCC[C@H](C)Oc3ccc(NC(=O)NC4CCCCC4)cc3C(=O)N([C@@H](C)CO)C[C@@H]2C)cc1	-1	-1	74	?	nt	nt	nt	nt
O=c1c2ccccc2nc(-c2cccs2)n1NCc1ccccc1F	1	nt	nt	nt	nt	nt	nt	nt
C[C@@H]1CN([C@H](C)CO)S(=O)(=O)c2ccc(C#CC(C)(C)O)cc2O[C@H]1CN(C)Cc1ccncc1	16	-1	?	-13	87	84	44*	71*
C=C(C(=O)/C=C/C(C)(C)O)C1CC2O[C@]2(C)C(=O)[C@H]1OC(=O)CC(C)C (stereo not given in full)	0	nt	nt	nt	nt	nt	nt	nt
C[C@H]1CN([C@@H](C)CO)C(=O)Cc2cc(NC(=O)Cc3ccccc3)ccc2O[C@@H]1CN(C)Cc1ccc(C(F)(F)F)cc1	0	13	120*	-27	112*	92	-5	98*
SMILES	IDH1 R132H inh	GASC1 inh	T cruzi growth-1	Pf Dd2 growth	T cruzi growth-2	T cruzi growth-3	3T3 cytotox	NIH3T3 tox 2
Cc1cc(C(=O)Nc2cccc3c2O[C@@H](CN(C)Cc2ccc(C(=O)O)cc2)[C@H](C)CN([C@H](C)CO)C3=O)n(C)n1	3	2	nt	-1	nt	nt	nt	nt
N#C[C@@H]1[C@@H](c2ccc(C#CC3CCCCC3)cc2)[C@H](CO)N1C(=O)Cc1ccccn1	nt	-3	89	-51	nt	nt	nt	nt
COc1ccc(NC(=O)N(C)C[C@@H]2Oc3cc(-c4ccc(C)cc4)ccc3S(=O)(=O)N([C@H](C)CO)C[C@H]2C)cc1	0	0	108*	-89*	105*	49	10	26*
C[C@H](CO)N1C[C@H](C)[C@H](CN(C)CC2CC2)Oc2c(NC(=O)Nc3ccc(C(F)(F)F)cc3)cccc2C1=O	1	1	118*	-53	101*	100*	-16	29
C[C@@H]1CCCCO[C@@H](CN(C)Cc2ccccc2)[C@H](C)CN([C@H](C)CO)C(=O)c2cc(NS(=O)(=O)c3ccc(Cl)cc3)ccc2O1	nt	-1	90	-26	nt	nt	nt	nt
C[C@@H]1CCCCO[C@@H](CN(C)C(=O)Nc2cccc3ccccc23)[C@H](C)CN([C@H](C)CO)C(=O)c2cc(NS(=O)(=O)c3cccs3)ccc2O1	nt	-2	105*	-24	105*	106*	-33	-17
C[C@H](CO)N1C[C@H](C)[C@H](CN(C)S(=O)(=O)c2ccc(F)cc2)Oc2ncc(C#Cc3ccc(F)cc3)cc2C1=O	1	-2	113*	-30	108*	48	34	36*
C[C@@H]1CCCCO[C@@H](CN(C)Cc2ccc(C(F)(F)F)cc2)[C@H](C)CN([C@H](C)CO)C(=O)c2cc(NS(=O)(=O)c3cccs3)ccc2O1	1	-1	114*	-65	98*	114*	-10	104*
COc1cccc(NC(=O)N(C)C[C@@H]2Oc3cc(C#Cc4ccccc4)ccc3S(=O)(=O)N([C@H](C)CO)C[C@@H]2C)c1	nt	nt	86*	-90*	104*	?	32	22

Source: PubChem
